Measurements published in ChEMBL document CHEMBL1156630, “Investigations on the 4-quinolone-3-carboxylic acid motif. 2. Synthesis and structure-activity relationship of potent and selective cannabinoid-2 receptor agonists endowed with analgesic activity in vivo” (J Med Chem, 2008).
The source made the active and inactive calls. The calls are words filed in the database; no cut-off is given here.

Experiments:
[1] = target: Cannabinoid receptor 2 (Homo sapiens, UniProt P34972); assay: Displacement of [3H]CP-55940 from human CB2 receptor expressed in HEK293 cells; assay type: cell-based
[2] = organism: Homo sapiens; assay: Selectivity for human CB2 receptor over human CB1 receptor
In short: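 Ratio Ki(CB1)/Ki(CB2) from radioligand displacement on HEK-cell membranes expressing human CB1 or CB2. Ki derived from IC50 via Cheng-Prusoff. Final DMSO below 0.1%.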

[3] = target: Cannabinoid receptor 1 (Homo sapiens, UniProt P21554); assay: biochemical; assay type: cell-based, HEK293
[4] = system: Mus musculus; assay: Analgesic activity in mouse assessed as inhibition of formalin-induced nociceptive response at 3 mg/kg, ip in presence of AM630; assay type: functional, organism-based; parameters: dose 3 mg/kg
In short: (§1)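 Mice, 8-10 per group, randomly assigned; 1.25% formalin into dorsal hind paw. Drug given ip in 10% DMSO/0.9% NaCl 15 min before formalin; AM630 3 mg/kg ip given 5 min before compound. Licking, lifting, flinching, shaking and favoring timed in 5-min bins over 60 min; second phase 15-60 min. Two-way ANOVA with Bonferroni.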

[5] = system: Mus musculus; assay: Analgesic activity in mouse assessed as inhibition of formalin-induced nociceptive response at 3 mg/kg, ip; assay type: functional, organism-based; parameters: dose 3 mg/kg; in short: as §1

Chain of Cannabinoid receptor 1 (P21554 whole entry): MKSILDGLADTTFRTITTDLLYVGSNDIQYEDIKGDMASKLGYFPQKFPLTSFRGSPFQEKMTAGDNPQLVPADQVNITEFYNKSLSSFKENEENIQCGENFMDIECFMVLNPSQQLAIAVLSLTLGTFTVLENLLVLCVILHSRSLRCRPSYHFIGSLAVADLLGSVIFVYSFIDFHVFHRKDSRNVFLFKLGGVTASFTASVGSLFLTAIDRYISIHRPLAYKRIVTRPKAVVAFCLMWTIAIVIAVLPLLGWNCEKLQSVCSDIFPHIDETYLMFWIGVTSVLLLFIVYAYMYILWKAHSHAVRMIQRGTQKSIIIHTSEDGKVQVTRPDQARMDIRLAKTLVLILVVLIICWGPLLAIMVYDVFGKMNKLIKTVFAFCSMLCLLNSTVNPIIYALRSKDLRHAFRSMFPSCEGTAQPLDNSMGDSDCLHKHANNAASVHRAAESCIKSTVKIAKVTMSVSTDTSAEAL
Chain of Cannabinoid receptor 2 (P34972 whole entry): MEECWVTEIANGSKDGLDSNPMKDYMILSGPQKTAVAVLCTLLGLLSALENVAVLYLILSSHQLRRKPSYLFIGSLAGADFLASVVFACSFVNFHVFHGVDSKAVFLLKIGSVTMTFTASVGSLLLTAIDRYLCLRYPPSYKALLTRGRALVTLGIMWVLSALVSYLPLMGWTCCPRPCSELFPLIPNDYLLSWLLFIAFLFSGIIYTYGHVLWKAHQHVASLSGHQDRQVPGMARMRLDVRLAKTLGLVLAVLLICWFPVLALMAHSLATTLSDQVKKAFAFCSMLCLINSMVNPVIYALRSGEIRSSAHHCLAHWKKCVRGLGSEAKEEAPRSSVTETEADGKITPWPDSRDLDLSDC

Row | SMILES | Ki [1] [nM] | Ratio Ki [2] | Ki [3] [nM] | Activity [4] | Activity [5]
1 | CCCCCn1cc(C(=O)NC23CC4CC(CC(C4)C2)C3)c(=O)c2cc(-c3ccccc3)ccc21 | 3.8 | > 2670 | > 10000 |  | 
2 | CCCCCn1cc(C(=O)NC23CC4CC(CC(C4)C2)C3)c(=O)c2cc(Br)ccc21 | 14.3 | 69.4 | 996 |  | 
3 | CCCCCn1cc(C(=O)N[C@H](C)c2ccccc2)c(=O)c2ccc(N3CCCC3)cc21 | 17.1 | 9.4 | 160 |  | 
4 | CCCCCn1cc(C(=O)NC23CC4CC(CC(C4)C2)C3)c(=O)c2cc(Sc3ccccc3)ccc21 | 3.4 | 189 | 640 |  | 
5 | CCCCCn1cc(C(=O)NC23CC4CC(CC(C4)C2)C3)c(=O)c2ccc(Sc3ccccc3)cc21 | 1.6 | 3.3 | 5.3 |  | 
6 | CCCCCn1cc(C(=O)NC23CC4CC(CC(C4)C2)C3)c(=O)c2cc(Oc3ccc(F)c(Cl)c3)ccc21 | 16.1 | 46 | 739 |  | 
7 | CCCCCn1cc(C(=O)N[C@H](C)c2ccccc2)c(=O)c2ccc(OCC)cc21 | 24.2 | 1.2 | 29.7 |  | 
8 | CCCCCn1cc(C(=O)NC23CC4CC(CC(C4)C2)C3)c(=O)c2ccc(Cl)c(C)c21 | 25.5 | > 393 | > 10000 |  | 
9 | CCCCCn1cc(C(=O)NC23CC4CC(CC(C4)C2)C3)c(=O)c2c(OC)ccc(OC)c21 | 52.6 | 39.9 | 2100 |  | 
10 | CCCCCn1cc(C(=O)NC23CC4CC(CC(C4)C2)C3)c(=O)c2ccc([S+]([O-])c3ccccc3)cc21 (stereo unspecified) | 3.5 | 8 | 28 |  | 
11 | CCCCCn1cc(C(=O)NC23CC4CC(CC(C4)C2)C3)c(=O)c2ccc(S(=O)(=O)c3ccccc3)cc21 | 0.9 |  | 6.1 |  | 
12 | C=CCCCn1cc(C(=O)NC23CC4CC(CC(C4)C2)C3)c(=O)c2cc(Br)ccc21 | 9.4 | 74.4 | 696 |  | 
13 | CCCCCn1cc(C(=O)NC23CC4CC(CC(C4)C2)C3)c(=O)c2cc(/C=C/c3ccc(OC)cc3)ccc21 | 55.9 | 47 | 2630 |  | 
14 | CCCCCn1cc(C(=O)NC23CC4CC(CC(C4)C2)C3)c(=O)c2ccc(F)cc21 | 0.8 | 38.1 | 30.5 |  | 
15 | C=CCn1cc(C(=O)NC23CC4CC(CC(C4)C2)C3)c(=O)c2c(OC)ccc(OC)c21 | 9.2 | > 1090 | > 10000 |  | 
16 | CCCCCn1cc(C(=O)NC23CC4CC(CC(C4)C2)C3)c(=O)c2cc(C(C)C)ccc21 |  |  |  | inactive | Active
17 | CCCCCn1cc(C(=O)N[C@H](C)c2ccccc2)c(=O)c2ccc(F)cc21 | 10.7 | 1.3 | 14.3 |  | 
18 | C=CCCn1cc(C(=O)NC23CC4CC(CC(C4)C2)C3)c(=O)c2cc(Br)ccc21 | 23.8 | 113 | 2680 |  | 
19 | CCCCCn1cc(C(=O)NC23CC4CC(CC(C4)C2)C3)c(=O)c2cc(C(F)(F)F)ccc21 | 11.6 | 217 | 2520 |  | 
20 | CCCCCn1cc(C(=O)NC23CC4CC(CC(C4)C2)C3)c(=O)c2cc(F)c(-n3cccc3)cc21 | 3.6 | 38.8 | 140 |  | 
21 | CCCCCn1cc(C(=O)NC23CC4CC(CC(C4)C2)C3)c(=O)c2ccccc21 | 4.7 | 9 | 42.1 |  | 
